Read-outs that look alike come from different tables or passages of the source. Square brackets hold non-standard residues; d marks the D form. Peptide text beside a SMILES is read from it. pS = N[C@@H](COP(=O)(O)O)C(=O)O
Experiments:
Pin1-FL [1] = target: T1, Pin1-FL (Homo sapiens, UniProt Q13526); format: binding; conditions: B = C-terminal site
Outline: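 Full-length Pin1 underwent reverse titration with dually phosphorylated peptides; HSQC perturbations in N and H dimensions were fit separately (fmincon). The multistate model added two bivalent states, each with its own Keq. Non-bivalent KD and bound shifts were fixed from single-site titrations. Residues needed distinct bound shifts per motif. Reduced chi-square used σH 0.00407 and σN 0.0205 ppm.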

[2] = target: Pin1-FL (with 6X-His tag) (Homo sapiens, UniProt Q13526); assay: Biolayer interferometry; format: binding
Outline: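 Ni-NTA biosensors loaded with 10 μg/mL His-tagged full-length Pin1 for 600 s, quenched 300 s with buffer plus 10 mM imidazole and 25 μg/mL biotin. Association with singly or dually phosphorylated peptide at 80–1.25 μM for 600 s, then 600 s dissociation in buffer. Buffer: 10 mM HEPES, 20 mM NaCl, 0.1 mM TCEP, pH 7.4; 25°C. Pin1-free sensors served as nonspecific-binding reference.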

Pin1-FL [3] = target: T1, Pin1-FL; assay: Simulation of Pin1-FL binding at low micromolar concentrations

T1 sequence (Q13526 whole entry): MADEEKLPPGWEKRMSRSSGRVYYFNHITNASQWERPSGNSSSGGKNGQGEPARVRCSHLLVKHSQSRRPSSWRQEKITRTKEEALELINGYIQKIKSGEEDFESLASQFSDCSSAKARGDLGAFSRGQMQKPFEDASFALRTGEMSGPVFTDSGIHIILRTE
Pin1-FL (with 6X-His tag), sequence (Q13526 whole entry): as above

KeqB:WW (Fitted Keq^A:WW, Keq^B:WW and Δδbound for bivalent states) (Pin1-FL [1]; nitrogen dimension) | KeqB:WW (Fitted Keq^A:WW, Keq^B:WW and Δδbound for bivalent states) (Pin1-FL [1]; proton dimension) | Kd [2] [µM] | ΔGequiv (change in Gibbs free energy) (Pin1-FL [3]; corresponds to the equivalent bimolecular KD at 20 μM peptide) [kcal/mol] | total fraction of bound Pin1 (Pin1-FL [3]; simulated, 20 μM peptide, total Pin1 ~0.5 μM, sum of all bound Pin1 species divided by total Pin1) | Pin1 binding detected by biolayer interferometry ([2]; peptide 1.25-80 μM, BLI buffer pH 7.4, 25°C) | SMILES
0.02 | 0.43 | 1 | -7.49 | 0.85 |  | CC(=O)N[C@@H](CCC(=O)O)C(=O)N[C@@H](C)C(=O)N[C@@H](CCC(=O)O)C(=O)N[C@@H](C)C(=O)N[C@@H](Cc1c[nH]c2ccccc12)C(=O)N[C@@H](COP(=O)(O)O)C(=O)N1CCC[C@H]1C(=O)N[C@@H](CCCNC(=N)N)C(=O)N[C@@H](CCCCN)C(=O)N[C@@H](CC(C)C)C(=O)N1CCC[C@H]1C(=O)N[C@@H](CO)C(=O)N[C@@H](CO)C(=O)N[C@@H](C)C(=O)N[C@@H](CO)C(=O)N[C@H](C(=O)N[C@@H](Cc1ccccc1)C(=O)N[C@@H](CC(C)C)C(=O)N[C@@H](COP(=O)(O)O)C(=O)N1CCC[C@H]1C(=O)N[C@@H](C)C(=O)N[C@@H](Cc1ccccc1)C(=O)N1CCC[C@H]1C(=O)NCC(N)=O)[C@@H](C)O [p131/p144] (Ac-EAEAW[pS]PRKLPSSASTFL[pS]PAFPG-NH2)
 |  |  |  |  | not measurable | CC(C)C[C@H](NC(=O)[C@H](Cc1ccccc1)NC(=O)[C@@H](NC(=O)[C@@H](N)CO)[C@@H](C)O)C(=O)N[C@@H](COP(=O)(O)O)C(=O)N1CCC[C@H]1C(=O)N[C@@H](C)C(=O)N[C@@H](Cc1ccccc1)C(=O)N1CCC[C@H]1C(=O)NCC(=O)O [p144] (H-STFL[pS]PAFPG-OH)

— PMC5298935 (The FEBS journal, 2016)
